Here are results for 19 molecules from ChEMBL document CHEMBL3734657, “Discovery of Novel Multifunctional Ligands with μ/δ Opioid Agonist/Neurokinin-1 (NK1) Antagonist Activities for the Treatment of Pain” (J Med Chem, 2015).

The source made the active and inactive calls. The calls are words filed in the database; no cut-off is given here.

In data set [1] the target is T1, Mu-type opioid receptor (Homo sapiens, UniProt P35372). Put plainly: Binding affinity to mu opioid receptor (unknown origin).
T1 sequence (P35372 whole entry): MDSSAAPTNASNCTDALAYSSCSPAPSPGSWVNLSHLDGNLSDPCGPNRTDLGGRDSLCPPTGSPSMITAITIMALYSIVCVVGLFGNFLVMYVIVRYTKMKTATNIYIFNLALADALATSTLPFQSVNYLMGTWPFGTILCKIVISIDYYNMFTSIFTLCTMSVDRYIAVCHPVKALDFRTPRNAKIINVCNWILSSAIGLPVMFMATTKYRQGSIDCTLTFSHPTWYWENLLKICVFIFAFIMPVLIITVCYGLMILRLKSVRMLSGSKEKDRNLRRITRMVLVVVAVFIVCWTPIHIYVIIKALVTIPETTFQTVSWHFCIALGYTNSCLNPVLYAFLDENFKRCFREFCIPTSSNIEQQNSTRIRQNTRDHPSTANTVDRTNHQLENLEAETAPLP
The target of data set [2] is T2, Delta-type opioid receptor (Homo sapiens, UniProt P41143). Put plainly: Binding affinity to delta opioid receptor (unknown origin).
T2 sequence (P41143 whole entry): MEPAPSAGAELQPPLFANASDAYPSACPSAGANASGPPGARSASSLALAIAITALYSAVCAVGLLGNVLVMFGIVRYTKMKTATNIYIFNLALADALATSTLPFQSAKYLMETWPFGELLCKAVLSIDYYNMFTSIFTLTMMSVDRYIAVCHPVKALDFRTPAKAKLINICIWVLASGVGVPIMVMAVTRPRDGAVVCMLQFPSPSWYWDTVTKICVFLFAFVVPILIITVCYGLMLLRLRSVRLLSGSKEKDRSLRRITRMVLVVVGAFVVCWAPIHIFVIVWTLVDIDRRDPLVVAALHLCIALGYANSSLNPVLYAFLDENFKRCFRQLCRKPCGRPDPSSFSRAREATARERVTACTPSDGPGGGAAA
The target of data set [3] is Delta-type opioid receptor (Mus musculus, UniProt P32300). Put plainly: Agonist activity at delta opioid receptor in ICR mouse isolated vas deferens assessed as inhibition of electrically-stimulated muscle contraction. The class given is tissue-based.
Sequence of Delta-type opioid receptor (Mus musculus, UniProt P32300) (P32300 whole entry): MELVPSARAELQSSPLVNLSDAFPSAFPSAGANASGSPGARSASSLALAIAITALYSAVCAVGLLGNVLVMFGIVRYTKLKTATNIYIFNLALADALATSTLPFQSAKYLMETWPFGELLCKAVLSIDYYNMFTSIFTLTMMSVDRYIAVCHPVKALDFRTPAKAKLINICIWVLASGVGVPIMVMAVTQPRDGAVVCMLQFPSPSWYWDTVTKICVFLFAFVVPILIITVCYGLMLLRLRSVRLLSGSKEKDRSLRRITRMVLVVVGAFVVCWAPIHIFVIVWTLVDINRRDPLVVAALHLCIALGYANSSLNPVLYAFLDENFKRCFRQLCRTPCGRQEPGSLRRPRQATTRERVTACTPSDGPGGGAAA
Data set [4] deals with T1, Mu-type opioid receptor. Kind of data set: Agonist activity at mu opioid receptor (unknown origin) expressed in HEK293 cells assessed as inhibition of forskolin-induced cAMP accumulation by bioluminescent assay. The class given is functional, cell-based.
The target in data set [5] is T2, Delta-type opioid receptor. Kind of data set: Agonist activity at delta receptor (unknown origin) expressed in HEK293 cells assessed as inhibition of forskolin-induced cAMP accumulation by bioluminescent assay. The class given is functional, cell-based.
Data set [6] is described as follows: Metabolic stability in rat plasma assessed as compound remaining at 50 ug/ml […] by RP-HPLC assay. The class given is ADME, cell-free. Particulars: read-out: Stability.
Data set [7] is described as follows: Half-life in rat plasma at 50 ug/ml by RP-HPLC assay. The class given is ADME, cell-free. A digest of the protocol: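 50 mg/mL DMSO stock diluted 1000-fold into rat plasma (final 50 μg/mL), 37 °C. Aliquots at 0.5–8 h quenched with acetonitrile, centrifuged; parent remaining by RP-HPLC C18. Two independent runs, each in duplicate; half-life from mean of the two.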

The species entered for data set [8] is Homo sapiens. Kind of data set: Selectivity ratio of Ki for mu opioid receptor (unknown origin) to Ki for delta opioid receptor (unknown origin).
Data set [9] addresses Substance-P receptor (Cavia porcellus) (UniProt P30547). Put plainly: Agonist activity at neurokinin-1 receptor in Hartley guniea pig isolated ileum/Longitudinal Muscle with Myenteric Plexus assessed as inhibition of electrically-stimulated muscle contraction at 30 nM. The class given is tissue-based.
A short description of data set [10]: Selectivity ratio of IC50 for mu opioid receptor in Hartley guniea pig isolated ileum to IC50 for delta opioid receptor in ICR mouse isolated vas deferens. The class given is tissue-based.
In data set [11] the target is Substance-P receptor (Cavia porcellus) (UniProt P30547). Put plainly: Agonist activity at neurokinin-1 receptor in Hartley guniea pig isolated ileum/Longitudinal Muscle with Myenteric Plexus assessed as inhibition of electrically-stimulated muscle contraction at 100 nM. The class given is tissue-based.
Sequence of Substance-P receptor (Cavia porcellus) (P30547 whole entry): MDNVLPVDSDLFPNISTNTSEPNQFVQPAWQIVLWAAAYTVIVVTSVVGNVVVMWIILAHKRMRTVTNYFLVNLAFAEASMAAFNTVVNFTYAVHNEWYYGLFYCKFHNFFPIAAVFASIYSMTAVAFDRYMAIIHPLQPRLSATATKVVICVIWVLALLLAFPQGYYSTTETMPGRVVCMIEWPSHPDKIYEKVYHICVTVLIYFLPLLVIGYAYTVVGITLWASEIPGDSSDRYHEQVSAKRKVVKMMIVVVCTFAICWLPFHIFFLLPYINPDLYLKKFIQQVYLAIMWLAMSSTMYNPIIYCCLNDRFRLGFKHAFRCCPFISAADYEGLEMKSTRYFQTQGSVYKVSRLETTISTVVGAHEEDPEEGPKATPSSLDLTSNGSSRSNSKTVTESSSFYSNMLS
Data set [12] shares this target. Kind of data set: Antagonist activity at neurokinin-1 receptor in Hartley guniea pig isolated ileum/Longitudinal Muscle with Myenteric Plexus assessed as inhibition of electrically-stimulated muscle contraction. The class given is tissue-based.
For data set [13], the species on record is Homo sapiens. Put plainly: Selectivity ratio of IC50 for mu opioid receptor (unknown origin) to IC50 for delta opioid receptor (unknown origin).
For data set [14], the target named is Substance-P receptor (Homo sapiens) (UniProt P25103). Kind of data set: Antagonist activity at neurokinin-1 receptor (unknown origin) expressed in CHO cells assessed as inhibition of substance-P induced calcium flux by bioluminescent assay. The class given is functional, cell-based.
Sequence of Substance-P receptor (Homo sapiens) (P25103 whole entry): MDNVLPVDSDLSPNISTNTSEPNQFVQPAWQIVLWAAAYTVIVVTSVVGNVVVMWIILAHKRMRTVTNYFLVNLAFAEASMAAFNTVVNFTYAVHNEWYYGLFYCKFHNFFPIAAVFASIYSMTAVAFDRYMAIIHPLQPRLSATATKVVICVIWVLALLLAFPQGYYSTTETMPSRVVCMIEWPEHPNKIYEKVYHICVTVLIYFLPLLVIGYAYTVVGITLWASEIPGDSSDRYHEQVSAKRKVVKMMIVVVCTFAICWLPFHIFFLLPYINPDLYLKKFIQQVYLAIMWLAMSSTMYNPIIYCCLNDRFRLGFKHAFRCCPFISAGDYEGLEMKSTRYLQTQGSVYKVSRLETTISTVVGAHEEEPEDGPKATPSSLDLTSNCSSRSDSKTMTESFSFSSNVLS
In another data set the target is Substance-P receptor (Rattus norvegicus, UniProt P14600). Kind of data set: Displacement of [3H]SP from rat neurokinin-1 receptor expressed in CHO cells incubated for 20 mins by liquid scintillation counting. The class given is cell-based. Summed up:
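CHO membranes with human or rat NK1: six compound concentrations in duplicate with 20 μg membrane and 0.5 nM [3H]SP in 50 mM Tris pH 7.4, 5 mM MgCl2 plus peptidase inhibitors; 25 °C, 20 min. Nonspecific binding with 10 μM SP. GF/B filtration (PEI-soaked), scintillation counting.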

The target of data set [15] is Mu-type opioid receptor (Cavia porcellus, UniProt P97266). Put plainly: Agonist activity at mu opioid receptor in Hartley guniea pig isolated ileum assessed as inhibition of electrically-stimulated muscle contraction. The class given is tissue-based.
Sequence of Mu-type opioid receptor (Cavia porcellus, UniProt P97266) (P97266 whole entry): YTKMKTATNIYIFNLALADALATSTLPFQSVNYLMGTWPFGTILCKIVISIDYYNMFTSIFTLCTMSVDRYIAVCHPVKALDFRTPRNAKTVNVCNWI
For data set [16], the target named is Substance-P receptor (Cavia porcellus) (UniProt P30547). Kind of data set: Agonist activity at neurokinin-1 receptor in Hartley guniea pig isolated ileum/Longitudinal Muscle with Myenteric Plexus assessed as inhibition of electrically-stimulated muscle contraction at 300 nM. The class given is tissue-based.
The species entered for a further data set is Rattus norvegicus. Put plainly: Neurotoxicity in Sprague-Dawley rat assessed as motor impairment at 10 ug/5 ul, it by rotarod test. The class given is toxicity, organism-based. The following applies: in vivo, icv_or_intrathecal. A digest of the protocol: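 Intrathecal catheterized Sprague–Dawley rats given 10 μg in 5 μL; motor function assessed by rotarod.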

Data set [17] has as its target Substance-P receptor (Cavia porcellus) (UniProt P30547). Kind of data set: Agonist activity at neurokinin-1 receptor in Hartley guniea pig isolated ileum assessed as inhibition of electrically-stimulated muscle contraction at 1 uM. The class given is tissue-based. More on the design: scale not given: the % may be the effect or the level left.

Sequence of Substance-P receptor (P14600 whole entry): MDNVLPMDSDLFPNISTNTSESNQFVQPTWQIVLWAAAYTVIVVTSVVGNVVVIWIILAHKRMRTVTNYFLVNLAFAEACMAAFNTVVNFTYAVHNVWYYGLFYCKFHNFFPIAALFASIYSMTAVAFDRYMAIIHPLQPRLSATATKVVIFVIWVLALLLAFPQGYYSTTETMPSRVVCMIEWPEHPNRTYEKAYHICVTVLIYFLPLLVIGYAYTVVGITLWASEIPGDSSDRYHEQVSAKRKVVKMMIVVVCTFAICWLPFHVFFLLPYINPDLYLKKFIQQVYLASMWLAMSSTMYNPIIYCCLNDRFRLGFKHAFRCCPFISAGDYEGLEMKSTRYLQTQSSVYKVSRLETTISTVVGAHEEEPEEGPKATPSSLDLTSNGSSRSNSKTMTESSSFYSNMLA

For `Cc1cc(O)cc(C)c1C[C@H](N)C(=O)N[C@H](C)C(=O)NCC(=O)N[C@@H](Cc1ccc(F)cc1)C(=O)N1CCC[C@H]1C(=O)N[C@@H](CC(C)C)C(=O)N[C@@H](Cc1c[nH]c2ccccc12)C(=O)NCc1cc(C(F)(F)F)cc(C(F)(F)F)c1`, the IC50 at Mu-type opioid receptor [1] is 0.00191 µM; in data set [2], 0.0661 µM; in data set [3], 0.002 µM; at Mu-type opioid receptor [4], 0.059 µM; in [5] it was 0.021 µM. In data set [6], the remaining at 50 ug/ml came to 100%. For the same molecule, the half-life at 50 ug/ml in [7] is above 12 h.

Turning to `Cc1cc(O)cc(C)c1C[C@H](N)C(=O)N[C@@H](C)C(=O)NCC(=O)N[C@@H](Cc1ccc(F)cc1)C(=O)N1CCC[C@H]1C(=O)N[C@@H](CC(C)C)C(=O)N[C@@H](Cc1c[nH]c2ccccc12)C(=O)NCc1cc(C(F)(F)F)cc(C(F)(F)F)c1`, in the data set listed under Homo sapiens [8], the Ratio Ki turned out to be 1. Moreover, in data set [9], the result was inactive.

Consider `CC(C)C[C@H](NC(=O)[C@@H]1CCCN1C(=O)[C@H](Cc1ccccc1)NC(=O)CNC(=O)[C@@H](C)NC(=O)[C@@H](N)Cc1ccc(O)cc1)C(=O)N[C@@H](Cc1c[nH]c2ccccc12)C(=O)NCc1cc(C(F)(F)F)cc(C(F)(F)F)c1`, for which, on Mu-type opioid receptor [1], the IC50 is 0.02 µM and the Ki was found to be 0.0095 µM.

Regarding `Cc1cc(O)cc(C)c1C[C@H](N)C(=O)N[C@H](C)C(=O)NCC(=O)N(C)[C@@H](Cc1ccc(F)cc1)C(=O)N1CCC[C@H]1C(=O)N[C@@H](CC(C)C)C(=O)N[C@@H](Cc1c[nH]c2ccccc12)C(=O)NCc1cc(C(F)(F)F)cc(C(F)(F)F)c1`, at Mu-type opioid receptor [1], the IC50 was 0.00282 µM.

`CC(C)C[C@H](NC(=O)[C@@H]1CCCN1C(=O)[C@H](Cc1ccccc1)N(C)C(=O)CNC(=O)[C@@H](C)NC(=O)[C@@H](N)Cc1ccc(O)cc1)C(=O)N[C@@H](Cc1c[nH]c2ccccc12)C(=O)NCc1cc(C(F)(F)F)cc(C(F)(F)F)c1` showed a half-inhibitory concentration (IC50) at Mu-type opioid receptor [1] of 0.0891 µM.

For `Cc1cc(O)cc(C)c1C[C@H](N)C(=O)N[C@@H](C)C(=O)NCC(=O)N(C)[C@@H](Cc1ccc(F)cc1)C(=O)N1CCC[C@H]1C(=O)N[C@@H](CC(C)C)C(=O)N[C@@H](Cc1c[nH]c2ccccc12)C(=O)NCc1cc(C(F)(F)F)cc(C(F)(F)F)c1`, the outcome in data set [9] was inactive.

With `CC(C)C[C@H](NC(=O)[C@@H]1CCCN1C(=O)[C@H](Cc1ccccc1)N(C)C(=O)CNC(=O)[C@H](C)NC(=O)[C@@H](N)Cc1ccc(O)cc1)C(=O)N[C@@H](Cc1c[nH]c2ccccc12)C(=O)NCc1cc(C(F)(F)F)cc(C(F)(F)F)c1`, the Ratio IC50 in data set [10] came out at 2. Further, the outcome in data set [11] was inactive.

Turning to `Cc1cc(O)cc(C)c1C[C@H](N)C(=O)N[C@@H](C)C(=O)NCC(=O)N[C@@H](Cc1ccccc1)C(=O)N1CCC[C@H]1C(=O)N[C@@H](CC(C)C)C(=O)N[C@@H](Cc1c[nH]c2ccccc12)C(=O)NCc1cc(C(F)(F)F)cc(C(F)(F)F)c1`, in the data set filed under Homo sapiens [8], the Ratio Ki was found to be 3. Moreover, the Ratio IC50 in data set [10] was found to be 26; in the data set filed under Homo sapiens [13] it was 6. Further, the outcome in data set [11] was inactive. Moreover, the Ke in data set [12] was determined as 25 nM; in data set [14], 11 nM.

Molecule `Cc1cc(O)cc(C)c1C[C@H](N)C(=O)N[C@H](C)C(=O)NCC(=O)N[C@@H](Cc1ccc(Cl)cc1)C(=O)N1CCC[C@H]1C(=O)N[C@@H](CC(C)C)C(=O)N[C@@H](Cc1c[nH]c2ccccc12)C(=O)NCc1cc(C(F)(F)F)cc(C(F)(F)F)c1` gave an IC50 on Mu-type opioid receptor [1] of 0.00468 µM.

As for `Cc1cc(O)cc(C)c1C[C@H](N)C(=O)N[C@H](C)C(=O)NCC(=O)N[C@@H](Cc1ccccc1)C(=O)N1CCC[C@H]1C(=O)N[C@@H](CC(C)C)C(=O)N[C@@H](Cc1c[nH]c2ccccc12)C(=O)NCc1cc(C(F)(F)F)cc(C(F)(F)F)c1`, the Ki at Substance-P receptor (cho) turned out to be 0.027 µM; at Mu-type opioid receptor [1], 0.003 µM. Also, the 50% inhibitory concentration (IC50) at Mu-type opioid receptor [1] was 0.00234 µM; on Mu-type opioid receptor [15], 0.081 µM; on Mu-type opioid receptor [4] (hek293), 0.046 µM; in data set [5] (hek293) it was 0.0072 µM.

For `Cc1cc(O)cc(C)c1C[C@H](N)C(=O)N[C@@H](C)C(=O)NCC(=O)N(C)[C@@H](Cc1ccccc1)C(=O)N1CCC[C@H]1C(=O)N[C@@H](CC(C)C)C(=O)N[C@@H](Cc1c[nH]c2ccccc12)C(=O)NCc1cc(C(F)(F)F)cc(C(F)(F)F)c1`, in [9], the result was inactive.

At Mu-type opioid receptor [1], `Cc1cc(O)cc(C)c1C[C@H](N)C(=O)N[C@H](C)C(=O)NCC(=O)N[C@@H](Cc1ccc(I)cc1)C(=O)N1CCC[C@H]1C(=O)N[C@@H](CC(C)C)C(=O)N[C@@H](Cc1c[nH]c2ccccc12)C(=O)NCc1cc(C(F)(F)F)cc(C(F)(F)F)c1` showed an IC50 of 0.0132 µM.

With `Cc1cc(O)cc(C)c1C[C@H](N)C(=O)N[C@@H](C)C(=O)NCC(=O)N[C@@H](Cc1ccc(Cl)cc1)C(=O)N1CCC[C@H]1C(=O)N[C@@H](CC(C)C)C(=O)N[C@@H](Cc1c[nH]c2ccccc12)C(=O)NCc1cc(C(F)(F)F)cc(C(F)(F)F)c1`, the Ratio Ki in the data set listed under Homo sapiens [8] was 1. For the same molecule, in data set [10], the Ratio IC50 stood at 7. Besides, in data set [16], the outcome was inactive.

Turning to `CC(C)C[C@H](NC(=O)[C@@H]1CCCN1C(=O)[C@H](Cc1ccc(F)cc1)NC(=O)CNC(=O)[C@@H](C)NC(=O)[C@@H](N)Cc1ccc(O)cc1)C(=O)N[C@@H](Cc1c[nH]c2ccccc12)C(=O)NCc1cc(C(F)(F)F)cc(C(F)(F)F)c1`, the Ki on Substance-P receptor was 0.034 µM; in data set [2] it was 0.007 µM. In addition, the IC50 is 0.00832 µM at Mu-type opioid receptor [1] and 0.0155 µM in [2]. Further, the remaining at 50 ug/ml in data set [6] came out at 100%.

In the case of `CC(C)C[C@H](NC(=O)[C@@H]1CCCN1C(=O)[C@H](Cc1ccc(F)cc1)NC(=O)CNC(=O)[C@H](C)NC(=O)[C@@H](N)Cc1ccc(O)cc1)C(=O)N[C@@H](Cc1c[nH]c2ccccc12)C(=O)NCc1cc(C(F)(F)F)cc(C(F)(F)F)c1`, the result in data set [9] was inactive.

With `Cc1cc(O)cc(C)c1C[C@H](N)C(=O)N[C@@H](C)C(=O)NCC(=O)N[C@@H](Cc1ccc(Br)cc1)C(=O)N1CCC[C@H]1C(=O)N[C@@H](CC(C)C)C(=O)N[C@@H](Cc1c[nH]c2ccccc12)C(=O)NCc1cc(C(F)(F)F)cc(C(F)(F)F)c1`, the result in [11] was inactive.

Take `Cc1cc(O)cc(C)c1C[C@H](N)C(=O)N[C@H](C)C(=O)NCC(=O)N(C)[C@@H](Cc1ccccc1)C(=O)N1CCC[C@H]1C(=O)N[C@@H](CC(C)C)C(=O)N[C@@H](Cc1c[nH]c2ccccc12)C(=O)NCc1cc(C(F)(F)F)cc(C(F)(F)F)c1`: the IC50 at Mu-type opioid receptor [1] was 0.00166 µM; on Mu-type opioid receptor [4], 0.039 µM; in data set [5] it was 0.03 µM. Moreover, in data set [6], the remaining at 50 ug/ml came to 100%. Moreover, the Activity result in the data set listed under Rattus norvegicus is on record as “Toxic”.

`Cc1cc(O)cc(C)c1C[C@H](N)C(=O)N[C@@H](C)C(=O)NCC(=O)N[C@@H](Cc1ccc(I)cc1)C(=O)N1CCC[C@H]1C(=O)N[C@@H](CC(C)C)C(=O)N[C@@H](Cc1c[nH]c2ccccc12)C(=O)NCc1cc(C(F)(F)F)cc(C(F)(F)F)c1`: in [16], the result was inactive. For the same molecule, the Activity in data set [17] is 41%.

On Mu-type opioid receptor [1], `Cc1cc(O)cc(C)c1C[C@H](N)C(=O)N[C@H](C)C(=O)NCC(=O)N[C@@H](Cc1ccc(Br)cc1)C(=O)N1CCC[C@H]1C(=O)N[C@@H](CC(C)C)C(=O)N[C@@H](Cc1c[nH]c2ccccc12)C(=O)NCc1cc(C(F)(F)F)cc(C(F)(F)F)c1` had an IC50 of 0.011 µM.
